Assay results: PMC8742638 (Clinical and Translational Science, 2021)
Where two headings read alike, the source gives them in different places. One block for each compound: values may come before it.

Experiments:
[1] = type: in vivo, human; conditions: for Tmax: healthy female subjects, median (range); for bioavailability: oral
In short: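 Healthy female volunteers fasted about 10 h, then took a 100 mg oral tablet. A 13C-labeled microdose (15 µg/ml target, PEG-400 solution diluted in saline, filtered) was infused i.v. 4 h later. Plasma was sampled predose and 1–72 h post-oral, and 5–30 min post-i.v. Concentrations were measured by LC-MS/MS against a 0.0300–15.0 ng/ml calibration (1/x² weighting). Noncompartmental analysis used the actual i.v. dose, assayed from the unflushed infusion line.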

[2] = Stability and adsorption of the venetoclax microdose solution; type: physicochemical; conditions: during formulation and process development
[3] = cited from earlier work
CYP3A4 enzyme = conditions: cited from earlier work
[4] = 100 mg venetoclax oral tablet, fasting, N = 12, mean (%CV)
[5] = female, human, plasma, po, 100 mg
[6] = 100 µg 13C-venetoclax solution for IV infusion, N = 11, mean (%CV)
[7] = 100 µg 13C-venetoclax solution for IV infusion, actual dose, N = 11, mean (%CV)

AUCinf/dose [1, 4]: 19.3 (45%) (ng·h/ml)/mg | Cmax/dose [1, 4]: 1.49 (47%) (ng/ml)/mg | Tmax ([1]; 100 mg venetoclax oral tablet, fasting, N = 12): 4.2 (4.0–6.0) h | half-life ([1]; female, human, plasma, iv, 100 µg, t 1/2, 100 µg 13C-venetoclax solution for IV infusion, N = 11, harmonic mean (pseudo %CV)): ~14 h | bioavailability ([1]; female, human, plasma, 100 mg): 5.4% | AUC(0-inf) [1, 5]: 1930 ng·h/mL | AUC(0-t) [1, 5]: 1850 ng·h/mL | Cmax [1, 5]: 149 ng/mL | Tmax ([1]; female, human, plasma, po, 100 mg, Tmax, 100 mg venetoclax oral tablet, fasting, N = 12): ~4 h | half-life ([1]; female, human, plasma, po, 100 mg, t 1/2, 100 mg venetoclax oral tablet, fasting, N = 12, harmonic mean (pseudo %CV)): ~14 h | fraction metabolized by the liver in a single pass ([1]; from hepatic extraction ratio): 6% | bioavailability ([1]; human, plasma): 18 to 28% | adsorptive losses on the infusion line [2]: 1 to 2 µg/mL
Compound: CC1(C)CCC(CN2CCN(c3ccc(C(=O)NS(=O)(=O)c4ccc(NCC5CCOCC5)c([N+](=O)[O-])c4)c(Oc4cnc5[nH]ccc5c4)c3)CC2)=C(c2ccc(Cl)cc2)C1 [venetoclax]
pharmacokinetic linearity [3]: linear between 150 and 800 mg dose | terminal half-life [3]: 16 h | time to reach Cmax after dosing [3]: 6 to 8 h | metabolism (CYP3A4 enzyme): predominantly metabolized by the CYP3A4 enzyme

t 1/2 ([1]; 100 µg 13C-venetoclax solution for IV infusion, N = 11, harmonic mean (pseudo %CV)): 14.4 (5.5) h | AUCinf [1, 6]: 0.036 (39%) µg·h/ml | AUCt [1, 6]: 0.034 (37%) µg·h/ml | Cmax [1, 6]: 0.019 (19%) µg/ml | AUCinf/dose [1, 7]: 324 (37%) (ng·h/ml)/mg | AUCt/dose [1, 7]: 310 (36%) (ng·h/ml)/mg | Cmax/dose [1, 7]: 176 (16%) (ng/ml)/mg
Compound: [^13C7]‐venetoclax [^13C‐venetoclax]
